Values belong to the compound of their own block, whether it stands above or below them. Calls of active or inactive are those of the source. The calls are words filed in the database; no cut-off is given here.
How the values were obtained:
[1] = Toxicity in mouse allografted with AXL expressing mouse MXT cells assessed as weight loss at 15 mg/kg, ip qd administered 21 consecutive days; type: organism-based; conditions: in vivo
[2] = molecular target: 5-azacytidine-induced protein 2 (Homo sapiens, UniProt Q9H6S1); test: Binding affinity to AZI2 in SILAC-labeled human MDA-MB-231 cells lysate by mass spectrometry based kinAffinity assay; type: subcellular
Summary of the method: (§1)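 Chemical proteomics: MDA-MB-231 lysate bound to matrix of immobilized broad kinase inhibitors at several densities (BC50), then competed with increasing free compound (CC50); proteins quantified by mass spectrometry, Kd via Cheng-Prusoff. Two competition formats run in parallel to check equilibrium.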

[3] = molecular target: Enoyl-CoA hydratase, mitochondrial (Homo sapiens, UniProt P30084); test: Binding affinity to ECHS1 in SILAC-labeled human MDA-MB-231 cells lysate by mass spectrometry based kinAffinity assay; type: subcellular; summary of the method: as §1
LIM domain kinase 2 = LIM domain kinase 2 (Homo sapiens, UniProt P53671); test: Binding affinity to LIMK2 in SILAC-labeled human MDA-MB-231 cells lysate by mass spectrometry based kinAffinity assay; type: subcellular; summary of the method: as §1
[4] = molecular target: Serine/threonine-protein kinase TBK1 (Homo sapiens, UniProt Q9UHD2); test: Binding affinity to TBK1 in SILAC-labeled human MDA-MB-231 cells lysate by mass spectrometry based kinAffinity assay; type: subcellular
Summary of the method: (§2)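 MDA-MB-231 lysate applied to KinAffinity matrix of immobilized broadband kinase inhibitors at graded densities to obtain BC50 per target. Competition then run with increasing free compound to give CC50; Kd derived by Cheng-Prusoff. Two competition experiments in parallel to check equilibrium, one with lysate pre-incubated with compound before adding matrix. Quantitation by mass spectrometry.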

[5] = molecular target: TANK-binding kinase 1-binding protein 1 (Homo sapiens, UniProt A7MCY6); test: Binding affinity to TBKBP1 in SILAC-labeled human MDA-MB-231 cells lysate by mass spectrometry based kinAffinity assay; type: subcellular; summary of the method: as §2
[6] = molecular target: Delta(3,5)-Delta(2,4)-dienoyl-CoA isomerase, mitochondrial (Homo sapiens, UniProt Q13011); test: Binding affinity to ECH1 in SILAC-labeled human MDA-MB-231 cells lysate by mass spectrometry based kinAffinity assay; type: subcellular; summary of the method: as §1
[7] = molecular target: Cyclin-dependent kinase 17 (Homo sapiens, UniProt Q00537); test: Binding affinity to PCTK2 in SILAC-labeled human MDA-MB-231 cells lysate by mass spectrometry based kinAffinity assay; type: subcellular; summary of the method: as §2
MDA-MB-231 [8] = test: Antimetastatic activity against human MDA-MB-231 cells xenografted in mouse assessed as reduction in lymph node metastasis at 30 mg/kg, ip bid measured 3 times per week starting at day 12 by hematoxylin and eosin staining based assay relative to control; type: functional; parameters: scale not given: the % may be the effect or the level left
Summary of the method: (§3)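 Female SCID/Beige mice inoculated with 2 x 10^6 MDA-MB-231 cells in HBSS:Matrigel (1:1) into third mammary fat pad under ketamine/xylazine. Test agent 30 mg/kg ip twice daily (12 h apart) in PEG400/H2O 70:30, or paclitaxel 10 mg/kg iv three times weekly; 10 mice/group. Tumors measured three times weekly from day 12; lungs and lymph nodes excised, formalin-fixed, nodes H&E-scored (mean ± SEM).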

MDA-MB-231 [9] = test: Antimetastatic activity against human MDA-MB-231 cells xenografted in mouse assessed as reduction in lung metastasis at 30 mg/kg, ip bid measured 3 times per week starting at day 12 by hematoxylin and eosin staining based assay relative to control; type: functional; parameters: scale not given: the % may be the effect or the level left; summary of the method: as §3
[10] = molecular target: Tyrosine-protein kinase CSK (Homo sapiens, UniProt P41240); test: Inhibition of CSK (unknown origin) using fluorescently-labeled peptide as substrate at 10 uM by IMAP fluorescence polarization assay
[11] = molecular target: Tyrosine-protein kinase SYK (Homo sapiens) (UniProt P43405); test: Inhibition of SYK (unknown origin) using fluorescence labeled peptide as substrate at 10 uM by IMAP assay
[12] = molecular target: Receptor tyrosine-protein kinase erbB-2 (Homo sapiens) (UniProt P04626); test: Inhibition of ERBB2 (unknown origin) using biotinylated peptide as substrate at 10 uM by TR-FRET assay
[13] = molecular target: Serine/threonine-protein kinase B-raf (Homo sapiens) (UniProt P15056); test: Binding affinity to BRAF (unknown origin) at 10 uM
[14] = molecular target: Insulin receptor (Homo sapiens) (UniProt P06213); test: Inhibition of INSR (unknown origin) using fluorescently-labeled peptide as substrate at 10 uM by IMAP fluorescence polarization assay
[15] = molecular target: Receptor tyrosine-protein kinase erbB-2 (Homo sapiens) (UniProt P04626); test: Inhibition of ERBB2 (unknown origin) using biotinylated peptide as substrate at 10 uM by TR-FRET assay
Summary of the method: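 HTRF (TR-FRET) kinase assay at 10 µmol/L compound, in triplicate. A biotinylated kinase-specific peptide is phosphorylated. Detection uses a europium cryptate-labeled anti-phospho-residue antibody as donor and XL665-streptavidin as acceptor. Result is percent inhibition.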

[16] = molecular target: Fibroblast growth factor receptor 3 (Homo sapiens) (UniProt P22607); test: Inhibition of FGFR3 (unknown origin) using fluorescence labeled peptide as substrate at 10 uM by IMAP assay
Summary of the method: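 IMAP fluorescence-polarization kinase assay at 10 µmol/L compound, run in triplicate by a contract lab. A fluorescently labeled substrate peptide is phosphorylated, then nanoparticles carrying trivalent metal bind the phosphopeptide and slow its rotation. Read-out is fluorescence polarization, expressed as percent inhibition.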

[17] = molecular target: Proto-oncogene tyrosine-protein kinase receptor Ret (Homo sapiens) (UniProt P07949); test: Inhibition of RET (unknown origin) using fluorescently-labeled peptide as substrate at 10 uM by IMAP fluorescence polarization assay
[18] = molecular target: Fibroblast growth factor receptor 3 (Homo sapiens) (UniProt P22607); test: Inhibition of FGFR3 (unknown origin) using fluorescently-labeled peptide as substrate at 10 uM by IMAP fluorescence polarization assay
[19] = molecular target: Tyrosine-protein kinase SYK (Homo sapiens) (UniProt P43405); test: Inhibition of SYK (unknown origin) using fluorescence labeled peptide as substrate at 10 uM by IMAP assay
Summary of the method: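 Kinase selectivity profiling, run by a contract lab, with the test compound at 10 µmol/L in triplicate. In the IMAP format, the kinase phosphorylates a fluorescently labelled substrate peptide in solution. A binding solution of trivalent metal-based nanoparticles is then added to capture the phosphopeptide, and the drop in rotational speed is read as fluorescence polarization. Results are given as percent inhibition of each kinase.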

[20] = molecular target: Receptor tyrosine-protein kinase erbB-2 (Homo sapiens) (UniProt P04626); test: Binding affinity to ERBB2 (unknown origin) at 10 uM
Summary of the method: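 HTRF kinase assay for HER2 at 10 µM compound, triplicate: biotinylated peptide phosphorylated, detected by europium cryptate anti-phospho antibody and streptavidin-XL665 TR-FRET; percent inhibition.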

Receptor tyrosine-protein kinase erbB-2 (Homo sapiens), sequence (P04626 whole entry): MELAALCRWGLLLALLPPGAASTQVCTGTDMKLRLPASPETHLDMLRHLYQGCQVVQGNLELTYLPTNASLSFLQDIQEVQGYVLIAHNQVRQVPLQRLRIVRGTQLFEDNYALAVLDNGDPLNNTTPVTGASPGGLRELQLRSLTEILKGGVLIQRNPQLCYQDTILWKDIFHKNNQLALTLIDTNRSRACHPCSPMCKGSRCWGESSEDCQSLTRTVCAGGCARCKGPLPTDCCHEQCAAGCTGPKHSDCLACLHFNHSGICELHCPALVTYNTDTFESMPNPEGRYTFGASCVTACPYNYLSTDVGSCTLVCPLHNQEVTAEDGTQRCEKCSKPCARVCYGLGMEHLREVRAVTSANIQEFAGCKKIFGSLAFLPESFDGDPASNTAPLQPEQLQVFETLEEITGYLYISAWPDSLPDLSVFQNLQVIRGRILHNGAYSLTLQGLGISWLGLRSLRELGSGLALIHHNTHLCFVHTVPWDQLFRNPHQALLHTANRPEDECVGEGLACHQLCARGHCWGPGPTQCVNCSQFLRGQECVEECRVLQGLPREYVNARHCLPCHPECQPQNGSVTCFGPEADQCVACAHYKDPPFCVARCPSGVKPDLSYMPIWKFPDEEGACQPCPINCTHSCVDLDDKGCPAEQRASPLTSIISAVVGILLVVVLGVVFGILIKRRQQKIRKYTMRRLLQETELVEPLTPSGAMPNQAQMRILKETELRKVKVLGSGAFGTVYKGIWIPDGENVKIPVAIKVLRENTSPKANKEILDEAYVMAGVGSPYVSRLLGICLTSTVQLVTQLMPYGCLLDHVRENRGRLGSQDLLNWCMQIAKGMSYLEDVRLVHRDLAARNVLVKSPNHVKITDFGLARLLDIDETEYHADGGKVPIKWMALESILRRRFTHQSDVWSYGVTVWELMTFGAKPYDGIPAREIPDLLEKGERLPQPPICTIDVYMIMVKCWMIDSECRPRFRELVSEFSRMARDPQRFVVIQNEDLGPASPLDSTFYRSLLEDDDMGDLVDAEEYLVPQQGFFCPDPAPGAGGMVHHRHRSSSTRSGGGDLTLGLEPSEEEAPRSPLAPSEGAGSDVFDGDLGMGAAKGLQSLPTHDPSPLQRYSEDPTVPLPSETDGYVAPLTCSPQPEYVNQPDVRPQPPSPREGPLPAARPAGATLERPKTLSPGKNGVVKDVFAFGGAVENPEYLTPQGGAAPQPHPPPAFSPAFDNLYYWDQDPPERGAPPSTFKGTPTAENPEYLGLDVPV
Fibroblast growth factor receptor 3 (Homo sapiens), sequence (P22607 23-806 limits assumed): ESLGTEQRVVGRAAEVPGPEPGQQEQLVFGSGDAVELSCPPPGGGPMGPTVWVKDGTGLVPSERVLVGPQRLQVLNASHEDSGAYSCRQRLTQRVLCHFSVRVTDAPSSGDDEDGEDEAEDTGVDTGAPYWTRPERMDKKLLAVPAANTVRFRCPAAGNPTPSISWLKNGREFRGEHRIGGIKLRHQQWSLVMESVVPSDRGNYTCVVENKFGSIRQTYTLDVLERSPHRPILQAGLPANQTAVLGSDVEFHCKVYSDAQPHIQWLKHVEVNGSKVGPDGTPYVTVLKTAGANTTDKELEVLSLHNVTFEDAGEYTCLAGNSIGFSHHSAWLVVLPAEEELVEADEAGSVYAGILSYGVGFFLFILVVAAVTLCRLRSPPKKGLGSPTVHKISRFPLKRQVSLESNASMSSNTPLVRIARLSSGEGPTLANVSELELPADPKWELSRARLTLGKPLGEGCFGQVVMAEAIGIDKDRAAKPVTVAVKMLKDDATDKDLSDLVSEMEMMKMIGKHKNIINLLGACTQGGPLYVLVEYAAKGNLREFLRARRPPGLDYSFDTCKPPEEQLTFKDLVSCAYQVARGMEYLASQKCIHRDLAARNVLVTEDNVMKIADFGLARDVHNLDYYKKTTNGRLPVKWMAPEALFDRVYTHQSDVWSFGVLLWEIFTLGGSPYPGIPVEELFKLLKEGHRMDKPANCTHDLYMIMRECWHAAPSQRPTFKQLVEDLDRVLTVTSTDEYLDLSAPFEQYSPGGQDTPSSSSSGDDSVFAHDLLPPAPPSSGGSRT
Insulin receptor (Homo sapiens), sequence (P06213 28-758 limits assumed): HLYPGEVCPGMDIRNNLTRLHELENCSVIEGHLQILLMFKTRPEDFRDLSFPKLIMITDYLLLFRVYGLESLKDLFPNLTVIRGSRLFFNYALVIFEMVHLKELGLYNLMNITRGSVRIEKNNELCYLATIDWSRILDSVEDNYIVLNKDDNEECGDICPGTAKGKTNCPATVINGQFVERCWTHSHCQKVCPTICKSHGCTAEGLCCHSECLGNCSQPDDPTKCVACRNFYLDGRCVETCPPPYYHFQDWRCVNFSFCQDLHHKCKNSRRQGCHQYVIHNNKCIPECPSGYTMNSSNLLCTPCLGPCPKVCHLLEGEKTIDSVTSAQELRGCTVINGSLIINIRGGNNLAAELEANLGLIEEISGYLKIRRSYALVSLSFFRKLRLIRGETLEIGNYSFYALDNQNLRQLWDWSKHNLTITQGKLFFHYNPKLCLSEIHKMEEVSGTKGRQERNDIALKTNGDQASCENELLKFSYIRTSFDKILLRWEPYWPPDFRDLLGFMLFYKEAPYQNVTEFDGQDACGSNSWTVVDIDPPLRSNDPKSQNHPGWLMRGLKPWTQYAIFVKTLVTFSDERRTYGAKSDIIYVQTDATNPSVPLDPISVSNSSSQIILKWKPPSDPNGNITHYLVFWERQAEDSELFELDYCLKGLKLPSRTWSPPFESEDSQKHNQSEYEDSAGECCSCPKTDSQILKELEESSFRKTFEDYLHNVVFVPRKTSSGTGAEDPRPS
Insulin receptor (Homo sapiens), sequence (P06213 763-1382 limits assumed): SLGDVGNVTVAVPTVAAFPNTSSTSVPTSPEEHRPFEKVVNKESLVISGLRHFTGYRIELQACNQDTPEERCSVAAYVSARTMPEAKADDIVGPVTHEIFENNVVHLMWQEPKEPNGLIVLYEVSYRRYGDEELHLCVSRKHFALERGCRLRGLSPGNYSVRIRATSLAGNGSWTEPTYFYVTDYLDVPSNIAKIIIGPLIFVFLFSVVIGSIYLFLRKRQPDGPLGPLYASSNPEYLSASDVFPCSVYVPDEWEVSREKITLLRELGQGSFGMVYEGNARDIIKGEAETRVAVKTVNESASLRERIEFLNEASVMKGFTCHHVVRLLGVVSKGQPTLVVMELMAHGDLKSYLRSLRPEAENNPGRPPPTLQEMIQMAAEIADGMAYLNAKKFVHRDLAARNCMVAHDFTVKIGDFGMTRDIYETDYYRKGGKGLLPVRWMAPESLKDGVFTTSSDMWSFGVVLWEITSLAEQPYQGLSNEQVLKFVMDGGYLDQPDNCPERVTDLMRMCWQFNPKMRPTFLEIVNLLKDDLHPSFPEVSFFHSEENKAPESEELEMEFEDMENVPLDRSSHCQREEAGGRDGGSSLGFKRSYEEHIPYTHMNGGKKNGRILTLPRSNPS
Delta(3,5)-Delta(2,4)-dienoyl-CoA isomerase, mitochondrial, sequence (Q13011 whole entry): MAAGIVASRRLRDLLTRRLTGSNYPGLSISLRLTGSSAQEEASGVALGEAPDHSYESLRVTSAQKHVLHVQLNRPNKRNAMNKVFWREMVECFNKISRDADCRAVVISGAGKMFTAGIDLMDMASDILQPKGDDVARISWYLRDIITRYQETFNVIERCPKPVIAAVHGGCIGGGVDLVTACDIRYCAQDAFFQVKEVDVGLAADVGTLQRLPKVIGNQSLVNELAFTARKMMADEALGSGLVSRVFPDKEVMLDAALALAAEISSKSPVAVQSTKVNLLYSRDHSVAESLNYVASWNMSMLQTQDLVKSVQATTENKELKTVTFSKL
LIM domain kinase 2, sequence (P53671 whole entry, the tested form may be a part): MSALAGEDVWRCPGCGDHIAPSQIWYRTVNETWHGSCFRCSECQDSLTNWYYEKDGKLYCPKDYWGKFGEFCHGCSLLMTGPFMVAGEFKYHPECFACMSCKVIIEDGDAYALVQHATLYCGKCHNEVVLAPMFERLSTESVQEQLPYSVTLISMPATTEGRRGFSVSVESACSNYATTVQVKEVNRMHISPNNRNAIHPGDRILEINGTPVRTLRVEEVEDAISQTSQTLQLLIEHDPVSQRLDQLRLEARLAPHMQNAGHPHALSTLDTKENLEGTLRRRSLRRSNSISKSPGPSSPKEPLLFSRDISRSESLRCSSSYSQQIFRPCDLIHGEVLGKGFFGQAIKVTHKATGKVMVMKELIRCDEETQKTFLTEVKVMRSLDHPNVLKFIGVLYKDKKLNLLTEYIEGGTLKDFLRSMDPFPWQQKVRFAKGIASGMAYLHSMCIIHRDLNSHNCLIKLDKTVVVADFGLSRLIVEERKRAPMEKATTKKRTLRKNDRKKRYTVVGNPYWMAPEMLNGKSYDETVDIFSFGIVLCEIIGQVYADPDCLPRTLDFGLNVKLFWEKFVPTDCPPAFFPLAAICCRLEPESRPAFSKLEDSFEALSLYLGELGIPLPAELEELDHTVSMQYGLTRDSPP
5-azacytidine-induced protein 2, sequence (Q9H6S1 whole entry): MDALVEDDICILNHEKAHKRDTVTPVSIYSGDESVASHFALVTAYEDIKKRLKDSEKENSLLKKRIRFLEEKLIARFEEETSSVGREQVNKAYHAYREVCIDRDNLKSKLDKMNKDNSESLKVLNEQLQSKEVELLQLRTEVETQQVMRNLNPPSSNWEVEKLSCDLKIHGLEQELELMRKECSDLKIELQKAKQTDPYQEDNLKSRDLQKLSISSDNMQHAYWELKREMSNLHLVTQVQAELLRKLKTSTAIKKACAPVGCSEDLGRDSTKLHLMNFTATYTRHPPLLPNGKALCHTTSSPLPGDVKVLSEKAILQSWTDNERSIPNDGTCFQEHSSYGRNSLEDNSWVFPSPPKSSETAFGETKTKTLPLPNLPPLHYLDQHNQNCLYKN
Enoyl-CoA hydratase, mitochondrial, sequence (P30084 whole entry, the tested form may be a part): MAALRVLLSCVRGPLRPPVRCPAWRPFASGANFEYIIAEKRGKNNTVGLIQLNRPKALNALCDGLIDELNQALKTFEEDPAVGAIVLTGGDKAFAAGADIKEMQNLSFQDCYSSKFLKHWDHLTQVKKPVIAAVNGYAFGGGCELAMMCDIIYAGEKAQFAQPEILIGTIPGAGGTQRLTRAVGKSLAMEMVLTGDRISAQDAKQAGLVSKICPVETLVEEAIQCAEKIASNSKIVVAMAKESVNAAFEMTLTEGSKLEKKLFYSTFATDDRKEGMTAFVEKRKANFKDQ

Compound: COc1cc2c(Oc3ccc(NS(=O)(=O)c4cc(F)ccc4F)cc3F)ccnc2cc1OCCCN1CCCC(C)C1 (stereo unspecified)
Activity [1]: Non-Toxic

Kd(free) [2]: 2982 nM
Kd(free) [3]: 9237 nM
Kd(free) (LIM domain kinase 2): 2784 nM
Kd(free) [4]: 3273 nM
Kd(free) [5]: 2090 nM
Compound: COc1cc2c(Oc3ccc(NS(=O)(=O)c4c(F)cccc4F)cc3F)ccnc2cc1OCCCN1CCN(C)CC1

Kd(free) [6]: 2857 nM
Kd(free) [7]: > 7651 nM
Compound: COc1cc2c(Oc3ccc(NS(=O)(=O)c4cc(F)ccc4F)cc3F)ccnc2cc1OCCCN1CCN(C)CC1
Activity (MDA-MB-231 [8]): 14.3%
Activity (MDA-MB-231 [9]): 65.7%

inhibition [10]: Active
inhibition [11]: Active
inhibition [12]: Active
inhibition [13]: Active
inhibition [14]: Active
inhibition [15]: Active
inhibition [16]: Active
inhibition [17]: Active
inhibition [18]: Active
inhibition [19]: Active
inhibition [20]: Active
Compound: COc1cc2c(Oc3ccc(NS(=O)(=O)c4ccccc4C(F)(F)F)cc3F)ccnc2cc1OCCCN1CCN(C)CC1
